# Compounds with a hit are over-represented: about 1.8% of the library has one in this group of screens.
# M4 antag – human M4 muscarinic receptor antagonists, primary screen, CHO cells, Fluo-8 calcium fluorescence; Muscarinic acetylcholine receptor M4 (Homo sapiens), P08173; CHO-hM4 cells, ACh EC80; inhibition, % at 3 µM; 360,000 compounds, 0.73% hits; AID 624125, 2012;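 active = inhibition above its plate's cutoff, the mean inhibition of sample wells plus 3 SD, cut at about 27% in these data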;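 note: 0% = acetylcholine EC80 with DMSO and 100% = DMSO without agonist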
# M4 PAM – human M4 muscarinic receptor positive allosteric modulators, primary screen, CHO-K1 cells, Fluo-8 calcium fluorescence | Muscarinic acetylcholine receptor M4 (Homo sapiens), P08173 | CHO-K1 hM4/Gqi5, ACh EC20; 0% = ACh EC20, 100% = maximal ACh | activation, % at 3 µM | 360,000 compounds, 0.4% hits;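 active = activation above its plate's cutoff, the mean activation of sample wells plus 3 SD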
# CHRM5 PAM – human M5 muscarinic receptor positive allosteric modulators, primary screen, CHO-K1 cells, Fluo-8 calcium fluorescence; Muscarinic acetylcholine receptor M5 (Homo sapiens), P08912; CHO-K1 hM5, ACh EC20 PAM; 0% = ACh EC20, 100% = ACh EC100; activation, % at 3 µM; 360,000 compounds, 0.3% hits; AID 624038, 2012;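 active = activation above the run cutoff, the mean activation of all test compounds plus 3 SD, cut at about 18% in these data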
# Target sequence (P08912 whole entry, looked up): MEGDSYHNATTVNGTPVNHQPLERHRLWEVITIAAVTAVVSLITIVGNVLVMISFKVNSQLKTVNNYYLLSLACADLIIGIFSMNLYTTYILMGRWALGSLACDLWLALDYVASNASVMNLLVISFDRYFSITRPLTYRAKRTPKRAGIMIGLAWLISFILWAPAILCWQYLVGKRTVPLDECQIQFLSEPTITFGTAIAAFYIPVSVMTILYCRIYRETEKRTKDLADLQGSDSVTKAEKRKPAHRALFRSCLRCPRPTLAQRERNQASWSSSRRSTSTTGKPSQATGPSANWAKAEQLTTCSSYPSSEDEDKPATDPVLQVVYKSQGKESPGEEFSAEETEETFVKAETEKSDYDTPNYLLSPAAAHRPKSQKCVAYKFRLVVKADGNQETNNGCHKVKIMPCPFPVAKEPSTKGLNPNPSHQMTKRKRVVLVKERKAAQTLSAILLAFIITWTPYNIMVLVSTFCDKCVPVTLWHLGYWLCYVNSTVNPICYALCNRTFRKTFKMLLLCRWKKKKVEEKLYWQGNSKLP
#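 Test system: CHO-K1 hM5 cells / Doses: single-point, 3 µM nominal / Times: Post-acetylcholine fluorescence recording 140 s / Technique: Fluo-8 calcium fluorescence / Measure: Max/basal fluorescence ratio as % of EC20–EC100 ACh window / Benchmarks: low control EC20 acetylcholine (0%), high control EC100 acetylcholine (100%) / Replicates: one well per compound, no replicates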
# CHRM5 agonist – human M5 muscarinic receptor agonists, primary screen, CHO-K1 cells, Fluo-8 calcium fluorescence. Muscarinic acetylcholine receptor M5 (Homo sapiens), P08912. CHO-K1 hM5 cells; 0% DMSO wells, 100% maximal acetylcholine response. 360,000 compounds, 0.19% hits. activation, % at 3 µM;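 active = activation above the run's mean over test compounds plus 3 SD, cut at about 23% in these data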;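 note: signal is peak over basal fluorescence ratio across the kinetic read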
# CHRM4 agonist – human M4 muscarinic receptor agonists, primary screen, CHO-K1 cells, Fluo-8 calcium fluorescence; Muscarinic acetylcholine receptor M4 (Homo sapiens), P08173; CHO-K1 hM4/Gqi5; vehicle 0%, full acetylcholine response 100%; activation, % at 3 µM; 360,000 compounds, 0.14% hits; AID 624127, 2012;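 active = activation above the run mean over all test wells plus 3 SD, cut at about 32% in these data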;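 note: peak over basal fluorescence ratio per well then scaled between controls; 0% = DMSO wells and 100% = acetylcholine at EC100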
# M5 antag – human M5 muscarinic receptor antagonists, primary screen, CHO cells, Fluo-8 calcium fluorescence; Muscarinic acetylcholine receptor M5 (Homo sapiens), P08912; CHO-hM5 cells, ACh EC80; inhibition, % at 3 µM; 360,000 compounds, 0.59% hits; AID 624040, 2012;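 active = inhibition above a per-plate cutoff, the mean of that plate's test compounds plus 3 SD, cut at about 27% in these data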;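 note: 0% = acetylcholine EC80 with DMSO and 100% = DMSO without agonist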
# * = called active by the depositor; ! = repeats disagree.
SMILES,M4 antag,M4 PAM,CHRM5 PAM,CHRM5 agonist,CHRM4 agonist,M5 antag
COc1ccc(CCn2c(NN=C3CCCCC3)nc3c2c(=O)[nH]c(=O)n3C)cc1,2.4,13.8*,5.4,1.5,-0.1,6.0
O=C(CO/N=C1\CCCc2nonc21)Nc1ccccc1Cl,26.8*,16.2,-0.2,-0.9,2.1,2.3
CCOC(=O)C1=CC[C@@H](c2ccccc2)N(S(=O)(=O)c2ccc(C)cc2)[C@H]1c1ccc(C#N)cc1,-3.2,-14.2,-11.8,-1.8,-0.1,2.8
O=C(Cn1nnc(-c2ccc(Cl)cc2)n1)NC(=O)NC1CCCC1,-4.3,2.6,0.9,-0.3,0.4,-0.3
CC(C)(C)OC(=O)C[C@H]1C/C=C\C[C@H](CC(=O)N[C@@H](CO)Cc2ccccc2)C(=O)N[C@H](C(C)(C)C)COC1=O,-10.8,6.4,0.7,-1.0,4.5,-10.0
Cc1cc(C)cc(NC(=O)c2nnn(Cc3cc(C)ccc3C)c2N)c1,14.7,-10.0,-5.2,28.1*,32.4*,16.5
O=C1c2ccccc2C(Nc2cccnc2)N1Cc1ccccc1 (stereo unspecified),29.0*,-14.8,-12.2,-0.1,14.4,4.5
CC(C)n1c(=O)[nH]c2ccccc21,1.6,1.4,-2.0,1.4,1.1,-1.3
Cc1cc(-c2cc(-c3ccccc3)on2)nc(NCC2CC2)n1,-6.2,28.6*,0.9,-1.4,-0.8,-1.9
O=C(N/N=C/c1ccco1)c1cccc(N2Cc3ccccc3C2)c1,-7.9,1.3,-7.4,4.1,1.3,4.0
CC(C)(C)NC(=O)C(c1cccs1)N(C(=O)c1csnn1)c1cccc(F)c1 (stereo unspecified),-7.6,0.3,-5.3,-3.4,1.2,-6.7
Cc1ccc(S(=O)(=O)N(C)C)cc1NC(=O)CN1C(=O)NC(Cc2ccccc2)C1=O (stereo unspecified),6.1,2.0,1.5,0.7,-0.7,3.4
Nc1nc(Cl)c(N)c(NCC2(CO)CC(CCc3ccccc3)C2)n1 (stereo unspecified),1.9,-0.2,-23.5,2.3,12.1,17.9
COc1cccc(N=Nc2ccc3cccnc3c2O)c1,19.1,-13.1,-18.8,42.4*,43.2*,21.0
Cc1ccc(-c2nn(-c3ccccc3)cc2/C=N/NC(=O)c2ccc(Br)o2)cc1,4.4,-2.4,0.0,-1.6,4.3,5.4
O=C1NCCN1CCNS(=O)(=O)c1ccc(F)c(Cl)c1,6.7,-3.7,2.8,0.4,1.4,2.4
CCOC(=O)c1ccc(NC(=O)COc2ccc(CNC3CCCCC3)cc2OC)cc1,2.9,-13.6,-2.2,-1.8,6.7,-0.1
O=C(O)C1CCN(C(=O)c2ccccc2C(=O)N2CCC(C(=O)O)CC2)CC1,3.1,6.7,-0.7,-0.1,-0.2,0.0
C=CCNc1nc(Nc2ccc(OC)cc2)nc(OC)n1,10.4,7.2,18.5*,-13.8,-0.9,-3.6
C=CCC(CC=C)(NC(=O)c1ccccc1)c1ccccc1,5.2,-7.5,-11.1,-7.2,-1.6,5.9
Cc1ccc(NC(=O)Cn2cc(C=O)c3ccccc32)cc1,2.8,-7.0,-14.0,-2.6,6.7,26.4
CCOC(=O)c1sc(=S)n(-c2ccccc2Cl)c1SC,54.3*,-15.6,-26.5,-7.5,-0.6,22.8
COc1ccc(-n2nc(C(=O)NCC(=O)NCCCN3CCCCCC3)c3ccccc3c2=O)cc1Cl,31.8*,-20.6,5.5,-11.6,1.1,0.3
CN(Cc1ccccc1)C1=CC(=[N+]2CCCCC2)CC(C)(C)C1,54.0*,-39.3,-24.2,-19.4,4.5,25.2
CCOC(=O)C1CCCN(C(=O)Cc2ccc(C)cc2)C1 (stereo unspecified),7.8,0.9,8.8,-2.7,0.4,-6.7
SMILES,M4 antag,M4 PAM,CHRM5 PAM,CHRM5 agonist,CHRM4 agonist,M5 antag
O=C(NCCCN1CCOCC1)c1cccc(S(=O)(=O)Nc2cc(Cl)ccc2Cl)c1,-4.6,-2.5,-3.1,-4.2,0.8,-2.9
Cc1sc(NC(=O)CSc2nnc(N)s2)c(C#N)c1C,1.1,-5.8,-1.6,2.6,-0.4,0.2
COc1ccc(CCNc2ncnc3[nH]ncc23)cc1OC,-14.6,3.0,-1.5,2.4,6.7,-1.9
c1csc(CNc2nc(Oc3ccncc3)c3sccc3n2)c1,2.2,5.6,-0.2,-0.3,1.9,0.3
Cc1nc(NC(=O)COC(=O)c2cccs2)c(Cl)cc1Cl,-0.6,2.9,3.1,1.7,1.2,3.5
C/C(=N\NC(=O)c1ccc2c(c1)OCO2)c1ccc(C(=O)O)s1,7.7,-8.4,-16.2,0.5,11.1,28.0*
CC1CCC(NC(=O)C2CCN(c3c4c(nc5ncnn35)CCC4)CC2)CC1 (stereo unspecified),11.5,-1.5,-3.3,0.4,0.3,8.4
COc1ccc(C(O)c2nc(-c3ccc(N(C)C)cc3)cs2)cc1 (stereo unspecified),8.5,-13.7,-10.6,13.2,38.3*,1.9
CC(=O)Nc1ccc(NC(=O)Nc2cccc(Cl)c2)cc1,-3.5,-2.0,-5.2,2.8,2.7,3.8
Cc1nn(CC(=O)N2CCN(c3ccccc3)CC2)c(C)c1[N+](=O)[O-],37.4*,-25.4,0.5,-2.9,2.2,7.0
CC1CCN(CCCCOc2cccc(Br)c2)CC1,67.7*,-15.9,-18.7,-6.7,5.0,13.8
C=CCn1c(SCC(=O)NCc2ccccc2)nnc1C1CCCCC1,-15.9,0.4,24.7*,-2.2,2.3,-5.8
COc1ccccc1N/C=C/c1onc(C)c1[N+](=O)[O-],40.2*,-0.7,-12.9,14.6,2.2,22.9
O=C(CCCCC(=O)NCc1cccs1)NCc1cccs1,9.3,-5.9,3.5,-1.9,-0.1,1.9
NCCCCCc1nnc(SCc2ccccc2Cl)o1,22.8,-25.7,-18.2,-8.0,2.3,28.1*
CC(C)(C)OC(=O)CNC(=O)c1[nH]cnc1C(=O)NCCCCCN,7.2,-2.4,-10.7,1.4,0.0,19.2
